The text below walks through data of ChEMBL document CHEMBL1139481, “Synthesis and biological activity of anticancer ether lipids that are specifically released by phospholipase A2 in tumor tissue” (J Med Chem, 2005).

What all share (assay type): functional, cell-based
For one experiment, the system named is Caco-2. The experiment is described as follows: Cytotoxicity against human Caco-2 cells after 72 hrs by MTT assay. The following applies: Caco-2, 72 h. In a few lines:
(§1)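 Cells (Caco-2 in Dulbecco's modified Eagle medium; HT-29 in McCoy's 5A; both with 10% FCS and 2 mM L-glutamine; KATO III in RPMI 1640 with 10% heat-inactivated FCS, 2 mM L-glutamine, 1 mM pyruvate, 5% CO2, 37 °C) plated at 1 × 10^4/well 24 h before adding AELs in PBS with 5-30% ethanol. After 72 h, MTT read-out. IC50 is 50% reduction in cell number; mean ± SD, n = 3-9.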
For orientation: Tetrazolium assays rely on reduction of a dye to a coloured formazan, in cell work by metabolically active cells.

Experiment [1] is described as follows: Cytotoxicity against human KATO3 cells after 72 hrs by MTT assay. The following applies: KATO3, 72 h. The procedure, abridged:
as §1

The subject of experiment [2] is MDA-MB-435. As to the kind of experiment: Cytotoxicity against human MDA-MB-435 cells after 3 days in serum free conditions by MTT assay. Conditions: MDA-MB-435, 72 h. The procedure, abridged:
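MDA-MB-435 cells grown in Dulbecco's modified Eagle medium with 10% FCS and 2 mM L-glutamine, then plated at 1 × 10^4/well 24 h before treatment. Lipids in PBS with 5-30% ethanol were added, and cells were incubated 3 days without serum to match the Akt study conditions. MTT read-out was expressed as percentage reduction in incorporated MTT, run in triplicate.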

For a further experiment, the system named is HT-29. As to the kind of experiment: Cytotoxicity against human HT29 cells after 72 hrs by MTT assay. The following applies: HT-29, 72 h. In a few lines:
as §1

For experiment [3], the system named is MDA-MB-435. As to the kind of experiment: Inhibition of Akt phosphorylation in MDA-MB-435 cells after 2 hrs. The following applies: Homo sapiens, MDA-MB-435, 2 h. The procedure, abridged:
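MDA-MB-435 cells at 70% confluency, serum-starved 18 h, then given compound for 2 h and stimulated with insulin 10 µg/mL for 30 min. Lysates taken in Laemmli buffer after an ice-cold PBS wash. Western blot probed for Ser473 phospho-Akt, with total Akt as loading control. Controls: no insulin, and wortmannin 2 µM for 2 h before insulin.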

Broadly, the IC50 is the concentration that inhibits the measured activity by half. Low values mean greater potency in that assay, high ones weaker potency in that assay. Regarding `CCCCCCCCCCCCCCCCOC[C@@H](O)COP(=O)(O)OC[C@@H](O)CO`, the IC50 was determined as 75 µM in the experiment on Caco-2; 49 µM in experiment [1]; 47 µM in the experiment with MDA-MB-435 [2]; 20 µM in the experiment on HT-29; 24 µM in the experiment with MDA-MB-435 [3].

Regarding `CCCCCCCCCCCCCCCCOC[C@@H](O)COP(=O)(O)OC[C@H](O)CO`, the figures for the IC50 in the experiment on MDA-MB-435 [2], with HT-29 and in the experiment on MDA-MB-435 [3] were 73 µM, 105 µM and 24 µM, respectively.

Turning to `CCCCCCCCCCCCCCCCCCOCC(COP(=O)([O-])OCC[N+](C)(C)C)OC` (configuration not stated) [EDELFOSINE], the IC50 in the experiment with MDA-MB-435 [2] is 12 µM; with MDA-MB-435 [3], 3 µM.

As for `CCCCCCCCCCCCCCCCOP(=O)([O-])OCC[N+](C)(C)C` [MILTEFOSINE], the IC50 in the experiment on MDA-MB-435 [2] amounted to 23 µM; in the experiment on MDA-MB-435 [3], 5 µM.
